The source of these data is ChEMBL document CHEMBL4219031, “Identification and Characterization of Von Hippel-Lindau-Recruiting Proteolysis Targeting Chimeras (PROTACs) of TANK-Binding Kinase 1” (J Med Chem, 2018).

The target in assay [1] is T1, von Hippel-Lindau disease tumor suppressor/Serine/threonine-protein kinase TBK1 (Homo sapiens, UniProt Q9UHD2+P40337). As to the kind of experiment: Induction of VHL-mediated TBK1 degradation in human Panc02.13 cells after 16 hrs by Western blot method. In kind it is cell-based. An outline of the steps:
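For phospho-IRF3 read-out, TLR3 agonist Poly I:C added for the final 3 h. Cells lysed in RIPA buffer with protease/phosphatase inhibitors, lysates clarified at 16,000g, run on SDS-PAGE and immunoblotted for TBK1, pIRF3 and GAPDH.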
Target sequence in this assay (P40337 whole entry, one chain of several): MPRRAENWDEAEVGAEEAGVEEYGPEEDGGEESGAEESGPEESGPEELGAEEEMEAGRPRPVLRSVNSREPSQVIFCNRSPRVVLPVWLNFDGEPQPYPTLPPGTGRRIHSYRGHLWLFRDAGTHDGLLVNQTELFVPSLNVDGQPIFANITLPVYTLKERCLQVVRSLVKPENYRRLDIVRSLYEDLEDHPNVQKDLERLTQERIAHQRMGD

The target in assay [2] is T1, von Hippel-Lindau disease tumor suppressor/Serine/threonine-protein kinase TBK1. Description: Induction of VHL-mediated TBK1 degradation in human Panc02.13 cells after 16 hrs by Western blot method relative to control. Format: cell-based. A digest of the protocol: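 Panc02.13 cells grown in RPMI-1640 with 15% FBS and 10 units/mL human recombinant insulin, exposed to compound for 16 h. For phospho-IRF3 read-out, TLR3 agonist Poly I:C added for the final 3 h. Cells lysed in RIPA buffer with protease/phosphatase inhibitors, lysates clarified at 16,000g, run on SDS-PAGE and immunoblotted for TBK1, pIRF3 and GAPDH.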
Target sequence in this assay (P40337 whole entry, looked up, one chain of several): as the sequence (P40337 whole entry, one chain of several) above

Assay [3] deals with T2, Serine/threonine-protein kinase TBK1 (Homo sapiens, UniProt Q9UHD2).
T2 sequence (Q9UHD2 whole entry): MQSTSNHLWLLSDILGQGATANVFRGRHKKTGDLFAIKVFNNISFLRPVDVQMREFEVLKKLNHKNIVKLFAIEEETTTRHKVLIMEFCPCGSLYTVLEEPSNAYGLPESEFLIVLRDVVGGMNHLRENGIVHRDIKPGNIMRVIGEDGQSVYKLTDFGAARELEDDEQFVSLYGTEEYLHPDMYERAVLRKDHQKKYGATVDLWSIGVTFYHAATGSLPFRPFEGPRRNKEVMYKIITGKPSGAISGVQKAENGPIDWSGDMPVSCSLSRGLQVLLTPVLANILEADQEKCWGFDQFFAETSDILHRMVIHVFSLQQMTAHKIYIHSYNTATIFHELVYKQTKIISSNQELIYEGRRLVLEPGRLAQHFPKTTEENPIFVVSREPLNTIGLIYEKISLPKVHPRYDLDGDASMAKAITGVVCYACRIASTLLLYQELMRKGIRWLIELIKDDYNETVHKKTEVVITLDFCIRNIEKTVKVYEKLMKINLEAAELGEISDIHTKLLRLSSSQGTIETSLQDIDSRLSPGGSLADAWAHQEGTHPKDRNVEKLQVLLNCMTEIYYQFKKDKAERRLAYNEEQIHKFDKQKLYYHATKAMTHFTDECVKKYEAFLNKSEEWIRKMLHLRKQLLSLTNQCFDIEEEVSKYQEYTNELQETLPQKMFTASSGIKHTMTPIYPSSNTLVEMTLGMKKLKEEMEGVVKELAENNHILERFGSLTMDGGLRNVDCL
As to the kind of experiment: Binding affinity to human full length wild-type TBK1 expressed in mammalian expression system.

For `Cc1ncsc1-c1ccc(CNC(=O)[C@@H]2C[C@@H](O)CN2C(=O)[C@@H](NC(=O)CCCCCOCCOc2ccc(Nc3ncc(Br)c(NCCCN(C)C(=O)C4CCC4)n3)cc2)C(C)(C)C)cc1`, the DC50 (commonly the midpoint of the concentration-degradation curve) in assay [1] is over 1 µM.

On to `Cc1ncsc1-c1ccc(CNC(=O)[C@@H]2C[C@@H](O)CN2C(=O)[C@@H](NC(=O)COCCOCCOCCOCCOCCOc2ccc(Nc3ncc(Br)c(NCCCN(C)C(=O)C4CCC4)n3)cc2)C(C)(C)C)cc1`, for which the Emax (as a rule, the maximal effect, on the per cent scale that the assay sets) in assay [2] amounted to 96%. The DC50 in assay [1] was 0.029 µM.

Regarding `Cc1ncsc1-c1ccc(CNC(=O)[C@@H]2C[C@@H](O)CN2C(=O)[C@@H](NC(=O)CCOCCCOCCCOCCCOCCCOc2ccc(Nc3ncc(Br)c(NCCCN(C)C(=O)C4CCC4)n3)cc2)C(C)(C)C)cc1`, the Emax in assay [2] was determined as 96%. In assay [1], this compound registered a DC50 of 0.025 µM.

The compound `Cc1ncsc1-c1ccc(CNC(=O)[C@@H]2C[C@@H](O)CN2C(=O)[C@@H](NC(=O)COCCCOCCCCCOc2ccc(Nc3ncc(Br)c(NCCCN(C)C(=O)C4CCC4)n3)cc2)C(C)(C)C)cc1` displayed an Emax in assay [2] of 79%. In assay [1], this compound registered a DC50 of 0.088 µM.

Consider `CCc1cnc(Nc2ccc(OCCCOCCCCOCCCOCC(=O)N[C@H](C(=O)N3C[C@H](O)C[C@H]3C(=O)NCc3ccc(-c4scnc4C)cc3)C(C)(C)C)cc2)nc1NCCCN(C)C(=O)C1CCC1`, for which the Emax in assay [2] was found to be 77%. For the same compound, in assay [1], the DC50 turned out to be 0.121 µM. Also, the Kd – broadly, the constant that tells how readily two partners part at equilibrium – in assay [3] was 0.275 µM.

In assay [2], `Cc1ncsc1-c1ccc(CNC(=O)[C@@H]2C[C@@H](O)CN2C(=O)[C@@H](NC(=O)CCCCCOCCCCOCCCCOc2ccc(Nc3ncc(Br)c(NCCCN(C)C(=O)C4CCC4)n3)cc2)C(C)(C)C)cc1` showed an Emax of 90%. In assay [1], this compound came in with a DC50 of 0.095 µM.

Consider `Cc1ncsc1-c1ccc(CNC(=O)[C@@H]2C[C@@H](O)CN2C(=O)[C@@H](NC(=O)COCCCOCCCCOCCCOc2ccc(Nc3ncc(C4CC4)c(NCCCN(C)C(=O)C4CCC4)n3)cc2)C(C)(C)C)cc1`, for which the Emax in assay [2] turned out to be 96%. Further, the DC50 in assay [1] turned out to be 0.065 µM. Besides, the Kd in assay [3] is 0.245 µM.

`Cc1ncsc1-c1ccc(CNC(=O)[C@@H]2C[C@@H](O)CN2C(=O)[C@@H](NC(=O)COCCOCCOCCCCOc2ccc(Nc3ncc(Br)c(NCCCN(C)C(=O)C4CCC4)n3)cc2)C(C)(C)C)cc1` gave an Emax in assay [2] of 86%. In assay [1], the DC50 is 0.071 µM.

Consider `Cc1ncsc1-c1ccc(CNC(=O)[C@@H]2C[C@@H](O)CN2C(=O)[C@@H](NC(=O)COCCOCCOCCOCCOCCOCCOc2ccc(Nc3ncc(Br)c(NCCCN(C)C(=O)C4CCC4)n3)cc2)C(C)(C)C)cc1`, for which, in assay [2], the maximal effect (Emax) came out at 96%. Besides, the DC50 in assay [1] amounted to 0.034 µM.

`Cc1ncsc1-c1ccc(CNC(=O)[C@@H]2C[C@@H](O)CN2C(=O)[C@@H](NC(=O)COCCCOCCCCOCCCOc2ccc(Nc3ncc(I)c(NCCCN(C)C(=O)C4CCC4)n3)cc2)C(C)(C)C)cc1` returned a maximum response (Emax) in assay [2] of 96%. Besides, the DC50 in assay [1] was determined as 0.003 µM. Moreover, binding in assay [3] was put at a Kd of 0.004 µM.

In turn, `Cc1ncsc1-c1ccc(CNC(=O)[C@@H]2C[C@@H](O)CN2C(=O)[C@@H](NC(=O)COCCOCCCCOCCCCOCCOCCOc2ccc(Nc3ncc(Br)c(NCCCN(C)C(=O)C4CCC4)n3)cc2)C(C)(C)C)cc1` gave an Emax in assay [2] of 96%. Also, in assay [1], the DC50 worked out at 0.003 µM.

`Cc1ncsc1-c1ccc(CNC(=O)[C@@H]2C[C@@H](O)CN2C(=O)[C@@H](NC(=O)COCCCOCCCCOCCCOc2ccc(Nc3ncc(F)c(NCCCN(C)C(=O)C4CCC4)n3)cc2)C(C)(C)C)cc1` registered an Emax in assay [2] of 74%. The DC50 in assay [1] came out at 0.282 µM. In addition, the Kd in assay [3] was determined as 0.104 µM.

For the compound `Cc1ncsc1-c1ccc(CNC(=O)[C@@H]2C[C@@H](O)CN2C(=O)[C@@H](NC(=O)COCCCOCCCCOCCCOc2ccc(Nc3nccc(NCCCN(C)C(=O)C4CCC4)n3)cc2)C(C)(C)C)cc1`, in assay [1], the DC50 was over 1 µM. The compound further showed a Kd in assay [3] of 0.725 µM.

`Cc1ncsc1-c1ccc(CNC(=O)[C@@H]2C[C@@H](O)CN2C(=O)[C@@H](NC(=O)COCCCOCCCCOCCCOc2ccc(Nc3ncc(Cl)c(NCCCN(C)C(=O)C4CCC4)n3)cc2)C(C)(C)C)cc1`: the maximal effect (Emax) in assay [2] was determined as 96%. For the same compound, the 50% degradation concentration (DC50) in assay [1] stood at 0.01 µM. Besides, the Kd in assay [3] came out at 0.0104 µM.

In assay [1], `Cc1ncsc1-c1ccc(CNC(=O)[C@@H]2C[C@@H](O)CN2C(=O)[C@@H](NC(=O)COCCCOCCCOc2ccc(Nc3ncc(Br)c(NCCCN(C)C(=O)C4CCC4)n3)cc2)C(C)(C)C)cc1` came in with a DC50 of over 1 µM.

In assay [2], `Cc1ncsc1-c1ccc(CNC(=O)[C@@H]2C[C@@H](O)CN2C(=O)[C@@H](NC(=O)COCCCOCCCCOCCCOc2ccc(Nc3ncc(C4CCC4)c(NCCCN(C)C(=O)C4CCC4)n3)cc2)C(C)(C)C)cc1` returned an Emax of 70%. Further, half-maximal degradation in assay [1] (DC50) was put at 0.544 µM. In assay [3], this compound had a Kd of 1.03 µM.

As to `Cc1ncsc1-c1ccc(CNC(=O)[C@@H]2C[C@@H](O)CN2C(=O)[C@@H](NC(=O)COCCOCCOc2ccc(Nc3ncc(Br)c(NCCCN(C)C(=O)C4CCC4)n3)cc2)C(C)(C)C)cc1`, the DC50 in assay [1] was over 1 µM.

Compound `C=Cc1cnc(Nc2ccc(OCCCOCCCCOCCCOCC(=O)N[C@H](C(=O)N3C[C@H](O)C[C@H]3C(=O)NCc3ccc(-c4scnc4C)cc3)C(C)(C)C)cc2)nc1NCCCN(C)C(=O)C1CCC1` displayed an Emax in assay [2] of 96%. Besides, in assay [1], the 50% degradation concentration (DC50) amounted to 0.048 µM. This compound returned a Kd in assay [3] of 0.13 µM.

Take `Cc1ncsc1-c1ccc(CNC(=O)[C@@H]2C[C@@H](O)CN2C(=O)[C@@H](NC(=O)COCCCCCOCCCCOCCCCOCCCCOCCCCCOc2ccc(Nc3ncc(Br)c(NCCCN(C)C(=O)C4CCC4)n3)cc2)C(C)(C)C)cc1`: the Emax in assay [2] is 76%. Also, half-maximal degradation in assay [1] (DC50) was put at 0.292 µM.

In turn, `Cc1ncsc1-c1ccc(CNC(=O)[C@@H]2C[C@@H](O)CN2C(=O)[C@@H](NC(=O)COCCOCCCCOCCCCOCCOc2ccc(Nc3ncc(Br)c(NCCCN(C)C(=O)C4CCC4)n3)cc2)C(C)(C)C)cc1` returned a maximal response (Emax) in assay [2] of 96%. The compound also registered a DC50 in assay [1] of 0.006 µM.

In assay [2], `Cc1ncsc1-c1ccc(CNC(=O)[C@@H]2C[C@@H](O)CN2C(=O)[C@@H](NC(=O)COCCOCCOCCOCCOc2ccc(Nc3ncc(Br)c(NCCCN(C)C(=O)C4CCC4)n3)cc2)C(C)(C)C)cc1` registered an Emax of 92%. Also, the DC50 in assay [1] was determined as 0.103 µM.

With `Cc1ncsc1-c1ccc(CNC(=O)[C@@H]2C[C@@H](O)CN2C(=O)[C@@H](NC(=O)COCCCOCCCCOCCCOc2ccc(Nc3ncc(C(F)(F)F)c(NCCCN(C)C(=O)C4CCC4)n3)cc2)C(C)(C)C)cc1`, in assay [2], the Emax is 96%. Also, the DC50 in assay [1] was 0.029 µM. Moreover, the Kd in assay [3] came out at 0.013 µM.

Compound `Cc1ncsc1-c1ccc(CNC(=O)[C@@H]2C[C@@H](O)CN2C(=O)[C@@H](NC(=O)COCCOCCOCCOc2ccc(Nc3ncc(Br)c(NCCCN(C)C(=O)C4CCC4)n3)cc2)C(C)(C)C)cc1` yielded a DC50 in assay [1] of over 1 µM.

In turn, `Cc1ncsc1-c1ccc(CNC(=O)[C@@H]2C[C@@H](O)CN2C(=O)[C@@H](NC(=O)COCCCCOc2ccc(Nc3ncc(Br)c(NCCCN(C)C(=O)C4CCC4)n3)cc2)C(C)(C)C)cc1` came in with a DC50 in assay [1] of over 1 µM.

In turn, `Cc1cnc(Nc2ccc(OCCCOCCCCOCCCOCC(=O)N[C@H](C(=O)N3C[C@H](O)C[C@H]3C(=O)NCc3ccc(-c4scnc4C)cc3)C(C)(C)C)cc2)nc1NCCCN(C)C(=O)C1CCC1` had an Emax in assay [2] of 89%. In addition, the DC50 in assay [1] turned out to be 0.092 µM. Also, the Kd in assay [3] came to 0.27 µM.
